# DENV2 CPE rescue = inhibitors of DENV2 cytopathic effect | DENV2-infected cells, cytopathic effect rescue, plate reader | CPE inhibition, % at 9.99 µM | actives 1.7% (n = 350,000); in the data active means CPE inhibition above about 20%, passing the limit was not always enough; tested in BHK-21 cells
# rRNA inh HTS = selective bacterial rRNA inhibition in E. coli; actives 1.6% (n = 350,000); E. coli WT GFP vs humanized-ribosome RFP mutants, fluorescence, 24 h; stronger effect = lower value; DMSO median 0, no signal -100; GFP signal change (wild-type ribosome), % (test concentration not listed); AID 720706;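 active means significant combined selectivity score with lowered wild-type GFP, culture density cut under 30%, mutant RFP and density less affected; inactive means any of these conditions unmet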
# PGC1a acetyl inh = lowers PGC1a acetylation signal in U2OS cells; inhibition, % at 15.6 µM; AlphaScreen anti-acetyl-lysine; with virally co-expressed GCN5 acetyltransferase; actives 0.17% (n = 350,000); AID 651687;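 active means every replicate shows inhibition of at least 40%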
# FN deposit inh = fibronectin deposition inhibition; AH1F fibroblasts, Alexa488-fibronectin deposition fluorescence, overnight; inhibition, % at 12.6 µM; actives 0.086% (n = 350,000); AID 743247;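 active means mean inhibition across replicates of 30% or more, regardless of how many single replicates reach that level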
#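 Assay system: AH1F fibroblasts assembling fluorescent fibronectin matrix; Amount: 10000 AH1F cells per well; Buffer or medium: DMEM, 2% serum; Probe or stimulus: Alexa488-fibronectin, 24 nM final in well; Doses: single compound dose, delivered by pin transfer; Incubation: 1 h adhesion, overnight exposure; Measured by: fluorescence 485/525 nm; Read-out: fibronectin deposition inhibition.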
# PglD inh = blocks C. jejuni PglD acetyltransferase activity; purified PglD enzyme, DTNB colorimetric CoA detection; inhibition, % at 12.5 µM; actives 0.098% (n = 360,000); AID 602405; in the data active means inhibition above about 16%, passing the limit was not always enough
# Env fusion inh = inhibitors of HIV Env-mediated cell fusion; HeLa-JRFL Env/CEM21 cell fusion, luciferase; inhibition, % at 12.3 µM; actives 1.1% (n = 360,000); AID 651610;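 active means mean replicate inhibition score of at least 50 and every replicate individually at or above 50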
# Hits are given with their value; – = inactive; ? = inconclusive; · = not tested or not shown; ! = not active in a repeat; [ ] = another dose, or the depositor's remark. Sampled rows, rich in hits. Any-hit rate of the full collection: about 3.5%.
SMILES,DENV2 CPE rescue,rRNA inh HTS,PGC1a acetyl inh,FN deposit inh,PglD inh,Env fusion inh
COc1cccc(CN(C)C[C@H]2OCc3ccccc3-c3c(n(C)c4ccccc34)C(=O)N([C@@H](C)CO)C[C@H]2C)c1,–,–,–,–,·,·
C[C@H](CO)N1C[C@H](C)[C@@H](CN(C)Cc2ccccc2C(F)(F)F)OCc2ccccc2-c2ccccc2C1=O,–,·,–,·,·,·
Cc1ccccc1-c1ccc(C2[C@@H]3CN(C(=O)C4CCOCC4)C[C@H]2N3)cc1 (stereo partly drawn),–,–,–,–,·,·
CCOc1ccccc1NC(=O)c1c(NC(=O)CCC(=O)O)sc2c1CCCCC2,–,–,–,33,·,–
COc1ccc(-c2ccc3c(c2)S(=O)(=O)c2cccc(C(=O)NCCOc4ccccc4Cl)c2C3=O)cc1OC,22,–,–,–,–,?
CCCN1CCC(NC(=O)CC2C(=O)NCCN2Cc2cccc(OC)c2)CC1 (stereo not drawn),85,–,·,–,–,–
C[C@@H]1CN([C@@H](C)CO)C(=O)c2cc(C3=CCCCC3)cnc2O[C@@H]1CN(C)C(=O)Cc1ccccc1,46,–,–,·,–,–
CCOC(=O)[C@]12CCCC=C1N(Cc1ccccc1)C(=O)[C@H](CC(=O)NCc1cccs1)C2,54.6,–,·,–,·,–
OC[C@H]1[C@H](c2ccc(-c3ccc(F)cc3)cc2)[C@@H]2CN(Cc3ccncc3)CCCCN12,44,-19,–,·,–,·
CN(C)S(=O)(=O)c1cccc(C(=O)Nc2ccc3c(c2)CCC3)c1,–,-19.4,–,–,–,–
COc1ccc(NCC(O)Cn2c(C)c(C)c3ccccc32)cc1 (stereo not drawn),·,-40,–,–,·,–
COCC(=O)N(C)C[C@H]1Oc2cc(-c3cccnc3)ccc2S(=O)(=O)N([C@@H](C)CO)C[C@@H]1C,–,–,–,–,–,–
COc1ccc(NC(=O)N(C)C[C@@H]2Oc3c(NS(=O)(=O)c4cccs4)cccc3C(=O)N([C@@H](C)CO)C[C@@H]2C)cc1,–,–,–,·,–,·
CC(=O)NC1=NC(=O)/C(=C/c2cc(C)n(-c3ccc(NC(C)=O)cc3)c2C)S1,–,-29,–,–,–,–
C[C@H]1CN([C@@H](C)CO)C(=O)c2cc(C#Cc3ccccc3F)cnc2O[C@@H]1CN(C)C(=O)C1CCCCC1,–,–,–,·,–,–
O=C(NCc1cccc(F)c1)[C@@H]1[C@@H](CO)[C@@H]2Cn3c(ccc(-c4ccncc4)c3=O)[C@H]1N2CC1CC1,–,–,·,–,–,·
C[C@H](CO)N1C[C@H](C)[C@@H](CN(C)C(=O)Nc2ccccc2)Oc2ncc(C#CC3CC3)cc2C1=O,–,–,–,·,–,–
CC(C)NC(=O)N(C)C[C@H]1Oc2ccc(NS(=O)(=O)c3cccs3)cc2CC(=O)N([C@H](C)CO)C[C@@H]1C,–,–,–,·,–,–
C[C@@H]1CN([C@H](C)CO)C(=O)c2cc(C#CC3(O)CCCC3)cnc2O[C@@H]1CN(C)C(=O)Cc1ccccc1,–,–,–,·,–,–
CC(C)NC(=O)Nc1cccc2c1O[C@H](CN(C)C(=O)Nc1ccccc1)[C@H](C)CN([C@@H](C)CO)C2=O,–,–,–,–,–,–
COc1ccc(NC(=O)N(C)C[C@@H]2OCCCC[C@H](C)Oc3ccc(NC(=O)c4ccncc4)cc3C(=O)N([C@@H](C)CO)C[C@@H]2C)cc1,–,–,–,–,–,–
Cc1ccc(-c2ccc(C3[C@H]4CNC[C@@H]3N4Cc3nccs3)cc2)cc1 (stereo partly drawn),–,–,·,–,·,·
Cc1ccc(S(=O)(=O)N2CCCNCC2)cc1,23,–,·,–,–,–
N#Cc1ccc(CSc2nnc(COc3ccccc3)n2-c2ccccc2)cc1,·,·,–,–,–,75.4
COCCNC(=O)C[C@@H]1CC[C@@H]2[C@@H](COc3ccc(NC(=O)C4CCOCC4)cc3C(=O)N2C)O1,21.1,–,–,–,–,·
SMILES,DENV2 CPE rescue,rRNA inh HTS,PGC1a acetyl inh,FN deposit inh,PglD inh,Env fusion inh
COc1ccc(S(=O)(=O)N2CCOCC2)cc1NC(=O)Cc1ccsc1,–,–,–,–,–,–
Cc1c(CCC(=O)NCCCN2CCCC2=O)c(=O)oc2cc(O)ccc12,66.6,·,–,·,–,·
CCCC(=O)Nc1ccc2c(c1)OC[C@@H](C)N(C(=O)c1ccccn1)C[C@@H](C)[C@@H](OC)CN(C)C2=O,21.0,–,–,–,–,·
CC(C)Oc1ccc(C(=O)Nc2nc3ccccc3[nH]2)cc1,–,–,·,–,–,57.3
COc1cccc(N2CCN(C(=O)CC(NC(=O)c3ccccc3)c3ccccc3)CC2)c1 (stereo not drawn),–,–,·,–,–,·
COc1ccc(CCNC(=O)CSC2=NS(=O)(=O)c3cc(F)ccc3N2)cc1OC,–,–,–,–,–,–
CCCCN1C(N)=NC[C@@H]1C(C)O (stereo partly drawn),23.0,–,·,–,–,–
COc1cccc(CN(C)C[C@@H]2OCc3ccccc3-c3c(n(C)c4ccccc34)C(=O)N([C@@H](C)CO)C[C@H]2C)c1,49.3!,–,–,–,–,·
Oc1ccc(N=Nc2c(O)ccc3ccccc23)cc1,–,–,–,·,–,·
O=C(c1ccc2c(c1)OCO2)N1CC[C@@H]2[C@H]1c1cc(-c3ccccc3)ccc1N[C@@H]2CO,?,–,–,–,–,·
O=S(=O)(c1ccccc1Cl)N1CCCC1c1nc(-c2ccc(Cl)cc2)no1 (stereo not drawn),·,·,–,–,–,82.4
COc1ccc(NC(=O)N[C@H]2CC[C@H](CC(=O)NC3CCCCC3)O[C@@H]2CO)cc1,–,–,–,–,–,–
CNC[C@@H]1Oc2ncc(-c3ccccc3F)cc2C(=O)N([C@H](C)CO)C[C@@H]1C,–,–,–,–,–,–
Nc1ccc(-n2cnc3cc([N+](=O)[O-])ccc32)cc1,·,·,–,·,–,·
N#C[C@H]1[C@H](c2ccccc2C2=CCCCC2)[C@@H](CO)N1S(=O)(=O)c1cccc(F)c1,31,–,–,–,·,·
C[C@H]1CCCCO[C@H](CN(C)Cc2ccncc2)[C@@H](C)CN([C@@H](C)CO)C(=O)c2cc(NS(=O)(=O)c3ccccc3)ccc2O1,–,–,73!,–,–,–
C[C@H]1CN([C@@H](C)CO)C(=O)Cc2cc(NC(=O)Nc3cccc4ccccc34)ccc2O[C@H]1CN(C)S(=O)(=O)c1ccc(Cl)cc1,–,–,–,–,–,62[16.7 µM]
CCOC(=O)Cc1csc(NC(=O)Nc2ccc(OC(F)(F)F)cc2)n1,–,-20.8,·,–,–,–
O=C1Nc2ccccc2/C1=N/N=C/c1cccc(O)c1,–,–,–,–,–,–

# Screens from PubChem BioAssay.
